Article PMC11605122 (Nature Communications, 2024)

Assays:
[1] = gene expression in mouse tissues/SVF; assay type: in vivo
[2] = tested on: eWAT, iWAT, BAT; test: PKA Thr197 and HSL Ser660 phosphorylation; assay type: in vivo, mouse; conditions: DIO mice, G49
How it was run: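 Tissue lysates were cleared twice at 98,560 × g for 40 min at 4 °C; protein was measured by BCA. After transfer, loading was checked with Ponceau. Membranes were blocked with 6% skimmed milk in TBS-0.05% Tween-20 for 2 h at RT, then incubated with primary antibodies overnight at 4 °C.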

[3] = tested on: mouse adipocytes from eWAT; test: lipolysis; assay type: cell-based; conditions: isolated adipocytes from eWAT, 500 nM G49, 4 h
[4] = F4/80 and TH immunostaining of eWAT; assay type: in vivo, mouse; conditions: G49, 6 h
[5] = intrahepatic triglyceride content; assay type: in vivo, mouse; conditions: DIO mice
[6] = tested on: liver Cd11b+Ly6g+ cells; test: liver neutrophils; assay type: in vivo, mouse; conditions: DIO mice, G49
How it was run: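 Liver non-parenchymal cells underwent ACK red-cell lysis (5 min, RT) and were washed in HBSS. They were stained 20 min at RT with CD45-FITC, CD11b-PECy7 and Ly6G-PE, then acquired on a FACSCanto II.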

[7] = tested on: pancreatic islets from DIO mice; test: ex vivo glucose-stimulated insulin secretion; assay type: cell-based, mouse; conditions: 500 nM G49, 1 or 24 h
How it was run: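 Islets were plated at 100 per 3 mL and treated the next day with 500 nM test compound for 1 or 24 h. After 1 h preincubation in KRB (2.8 mM glucose, 0.25% BSA, pH 7.4, 37 °C), batches of 3 islets were stimulated 1 h with 2.8 or 16.7 mM glucose. Insulin was measured by ELISA and normalised per islet; n = 4 mice.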

[8] = plasma TGs; assay type: in vivo, mouse; conditions: DIO mice, G49, time course
How it was run: (§1)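 Plasma ALT was read with Reflotron strips and plasma TGs by colorimetric assay. Serum FGF21 and plasma adiponectin and insulin were measured by ELISA.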

[9] = energy expenditure; assay type: in vivo, mouse; conditions: DIO mice, G49, day 3, light and dark phases
How it was run: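 Mice entered metabolic cages 2 days before the first s.c. dose, which was given every 2 days. Indirect calorimetry parameters were then recorded for the following 3 days.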

[10] = fatty acid oxidation in liver tissue; assay type: in vivo, mouse; conditions: DIO mice, G49, 72 h
How it was run: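 Frozen liver (30 mg) was homogenised in cold STE buffer (25 mM Tris-HCl, sucrose, 1 mM EDTA, pH 7.4), sonicated 10 s and spun at 420 × g for 10 min at 4 °C. The supernatant was used for the oxidation reaction. Radioactive acid-soluble metabolites were counted by scintillation and expressed as nmol/g liver/h.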

[11] = tested on: primary mouse hepatocytes; test: fatty acid oxidation and Cpt1a in primary mouse hepatocytes; assay type: cell-based; conditions: 500 nM G49, 16 h
How it was run: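 Primary hepatocytes came from non-fasted male C57BL/6J mice fed HFD for 12 weeks, with or without in vivo treatment, by two-step collagenase perfusion. Cells were spun at 60 × g, purified on isotonic Percoll (1:1) at 230 × g and seeded on collagen. They were cultured 24 h at 37 °C, 5% CO2 before exposure to the test compound.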

[12] = plasma/serum FGF21; assay type: in vivo, mouse; conditions: DIO mice, G49
How it was run: as §1

[13] = BAT skin temperature; assay type: in vivo, mouse
[14] = tested on: brown adipocytes; test: OCR in differentiated brown adipocytes; assay type: cell-based, mouse; conditions: G49, 16 h
How it was run: (§2)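 Brown preadipocytes were immortalised by retroviral SV40 Large T (20% FBS, 8 μg/mL polybrene, 48 h) at 70–80% confluence. Differentiation began with 2 days in induction medium (0.5 μM dexamethasone, 0.5 mM IBMX, indomethacin, 1 μM rosiglitazone).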

[15] = tested on: brown adipocytes; test: fatty acid oxidation in brown adipocytes; assay type: cell-based, mouse; conditions: G49, brown adipocytes
How it was run: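 Palmitate oxidation to CO2 and to acid-soluble material (acyl-carnitine, Krebs cycle intermediates, acetyl-CoA) was measured in primary hepatocytes or differentiated brown adipocytes, with or without 500 nM test compound.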

[16] = tested on: brown adipocytes; test: lipolysis in brown adipocytes; assay type: cell-based, mouse; conditions: G49, brown adipocytes, 500 nM, 4 h
[17] = tested on: brown adipocytes; test: thermogenic gene expression and UCP1 in brown adipocytes; assay type: cell-based, mouse; conditions: G49, brown adipocytes
How it was run: as §2

**Q.** With “HSQGTFTSDYSKYLEEEAVRLFIC (40 kDa PEG) WLMNT-amide acetate salt [G49]” as the sequence, how does the “hepatic Cpt1a and Ppara mRNAs” value ([1]; DIO mice, G49) read?
**A.** Its value is “concomitant increase in hepatic Cpt1a and Ppara mRNAs”.

**Q.** What about the “hepatic Srebf1 and Fasn mRNA” value ([1]; DIO mice, G49 + ATGLi, 6 h) of the same sequence?
**A.** The value was “Srebf1 and Fasn mRNAs were reduced”.

**Q.** What about the “liver Fgf21 mRNA upregulation” value ([1]; DIO mice, G49 + ATGLi, 72 h) of the same sequence?
**A.** The value was “G49-mediated Fgf21 mRNA upregulation in the liver was also abolished”.

**Q.** And the “hepatic Fasn and Srebf1 mRNA” value ([1]; DIO mice, G49 + GCGRant, 6 h)?
**A.** The value was “reduced by the presence of GCGRant”.

**Q.** And the “thermogenic-related genes in BAT” value ([1]; DIO mice, G49, 1 week)?
**A.** Its value is “increase in thermogenic-related genes (Cpt1b, Dio2, CoxIVi1, Ucp1, Th, Fgf21)”.

**Q.** What about the “Th mRNA in BAT” value ([1]; DIO mice, G49 with blockade of GCGR) of the same sequence?
**A.** The value was “maintained G49-mediated increase in Th mRNA levels”.

**Q.** And the “Fgf21 mRNA in BAT” value ([1]; FGF21Alb-KO mice, G49, 72 h)?
**A.** Its value is “Fgf21 mRNA upregulation was not observed in BAT”.

**Q.** What about the “Fgf21 mRNA in eWAT and iWAT” value ([1]; FGF21Alb-KO mice, G49, 72 h) of the same sequence?
**A.** Its value is “Fgf21 mRNA levels were upregulated in eWAT and iWAT”.

**Q.** And the “Th and cytokine mRNA in SVF” value ([1]; SVF of eWAT, G49, 6 h and 24 h)?
**A.** The value was “an increase of Th mRNA at 6 h and a peak of Il14, Il10, and Il13 that declined at 24 h post-G49 treatment”.

**Q.** What about the “angiogenesis and beiging-related genes” value ([1]; eWAT, G49, 1 week) of the same sequence?
**A.** Its value is “Increases in angiogenesis (Vegf) and beiging-related genes (Cidea, Prdm16, CoxIVi1, Ucp1, Th, Cpt1a)”.

**Q.** And the “M2 markers and Th mRNA” value ([1]; eWAT, G49, 6 h)?
**A.** Its value is “upregulated mRNA levels of M2 markers (Arg1, Il10, Tgfb) as well as Th”.

**Q.** And the “Acta2, Tgfb, Mmp9 mRNA” value ([1]; eWAT, G49, 6 h and day 7)?
**A.** The value was “transient increase in Acta2, Tgfb, and Mmp9 mRNA levels that declined at day 7”.

**Q.** What about the “Srebf1 and Fasn mRNA” value ([1]; liver, DIO mice, G49, 6 h) of the same sequence?
**A.** The value was “both were elevated at 6 h post-G49 treatment”.

**Q.** What about the “PKA/HSL phosphorylation (lipolytic molecular signature)” value ([2]; BAT) of the same sequence?
**A.** Its value is “not in brown adipose tissue (BAT)”.

**Q.** And the “PKA/HSL phosphorylation (lipolytic molecular signature)” value ([2]; iWAT)?
**A.** Its value is “also found in iWAT”.

**Q.** And the “glycerol and FFA release” value [3]?
**A.** The value was “increased glycerol and FFA release”.

**Q.** And the “F4/80 and TH positive immune cells” value [4]?
**A.** Its value is “F4/80 and Tyrosine Hydroxylase (TH) positive immune cells were found in some eWAT areas”.

**Q.** And the hepatic lipid overload ([5]; G49 + GCGRant, 6 h)?
**A.** The hepatic lipid overload was “hepatic lipid overload and ALT elevation were not observed”.

**Q.** And the liver triglycerides ([5]; G49, time course)?
**A.** The liver triglycerides was “elevated at 3–12 h post-injection, peaking at 6 h”.

**Q.** What about the hepatic neutrophil infiltration [6] of the same sequence?
**A.** Its hepatic neutrophil infiltration is “an increase in hepatic neutrophil infiltration”.

**Q.** What about the insulin secretion [7] of the same sequence?
**A.** Its insulin secretion is “also observed by ex vivo treatment of pancreatic islets from DIO mice with G49”.

**Q.** What about the “circulating TGs” value [8] of the same sequence?
**A.** The value was “reached maximal levels at 24 h and decreased to basal levels at 48 h post-G49 treatment”.

**Q.** What about the energy expenditure [9] of the same sequence?
**A.** Its energy expenditure is “a significant increase in EE”.

**Q.** And the “hepatic fatty acid oxidation” value [10]?
**A.** The value was “concomitant increase in hepatic Cpt1a and Ppara mRNAs (Fig. 3J) and fatty acid oxidation (FAO)”.

**Q.** What about the “Cpt1a mRNA and FAO” value [11] of the same sequence?
**A.** The value was “increased Cpt1a mRNA levels and FAO”.

**Q.** And the “liver Fgf21 expression and FGF21 plasma levels” value [12]?
**A.** The value was “reached significant increases at 12 h post-first G49 dose”.

**Q.** What about the BAT temperature ([13]; Adipoq−/− mice, G49) of the same sequence?
**A.** Its BAT temperature is “G49-mediated increase in BAT temperature was reduced”.

**Q.** And the BAT temperature ([13]; DIO mice, G49 + ATGLi, 72 h)?
**A.** Its BAT temperature is “suppression of G49 effects on UCP1 expression and BAT temperature”.

**Q.** What about the BAT temperature ([13]; FGF21Alb-KO mice, G49 plus recombinant murine FGF21) of the same sequence?
**A.** The BAT temperature was “markedly increased UCP1 protein levels and BAT temperature”.

**Q.** And the BAT activation ([13]; UCP1−/− mice, G49, 1 week)?
**A.** The BAT activation was “no features of BAT activation were found”.

**Q.** And the mitochondrial respiration [14]?
**A.** Its mitochondrial respiration is “an increase in mitochondrial respiration”.

**Q.** What about the “Cpt1b expression and FAO” value [15] of the same sequence?
**A.** The value was “increased Cpt1b gene expression and FAO”.

**Q.** And the lipolysis [16]?
**A.** Its lipolysis is “up-regulated lipolysis”.

**Q.** And the “thermogenic gene expression and UCP1 protein” value [17]?
**A.** Its value is “up-regulated lipolysis, thermogenic gene expression (Ucp1, Ppargc1a, Sir2) and UCP1 protein levels in BA”.
